{"source": "ChEMBL document CHEMBL1667749", "about": "“Design & synthesis of N'-[substituted] pyridine-4-carbohydrazides as potential anticonvulsant agents” (Eur J Med Chem, 2011)", "key": {"Rattus norvegicus [1]": {"test_system": "Rattus norvegicus", "assay": "Acute toxicity in Sprague-Dawley rat assessed as motor impairment at 100 mg/kg, ip after 4 hrs", "type": "organism-based", "design": "dose 100 mg/kg, route intraperitoneal", "details": "in vivo", "method_in_brief": "(§1)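 Male albino Sprague Dawley rats, two per dose, given test compound i.p. as a suspension in 0.5% methyl cellulose. Behaviour was closely observed and recorded over 4 h to detect acute motor impairment. Values are scored as animals toxic over animals tested at each time point.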"}, "Rattus norvegicus [2]": {"test_system": "Rattus norvegicus", "assay": "Acute toxicity in Sprague-Dawley rat assessed as motor impairment at 100 mg/kg, ip after 2 hrs", "type": "organism-based", "design": "dose 100 mg/kg, route intraperitoneal", "details": "in vivo", "method_in_brief": "as §1"}, "Rattus norvegicus [3]": {"test_system": "Rattus norvegicus", "assay": "Acute toxicity in Sprague-Dawley rat assessed as motor impairment at 100 mg/kg, ip after 1 hr", "type": "organism-based", "design": "dose 100 mg/kg, route intraperitoneal", "details": "in vivo", "method_in_brief": "as §1"}, "Rattus norvegicus [4]": {"test_system": "Rattus norvegicus", "assay": "Acute toxicity in Sprague-Dawley rat assessed as motor impairment at 100 mg/kg, ip after 0.5 hrs", "type": "organism-based", "design": "dose 100 mg/kg, route intraperitoneal", "details": "in vivo", "method_in_brief": "as §1"}, "Rattus norvegicus [5]": {"test_system": "Rattus norvegicus", "assay": "Acute toxicity in Sprague-Dawley rat assessed as motor impairment at 100 mg/kg, ip after 0.25 hrs", "type": "organism-based", "design": "dose 100 mg/kg, route intraperitoneal", "details": "in vivo", "method_in_brief": "as §1"}, "Mus musculus [6]": {"test_system": "Mus musculus", "assay": "Neurotoxicity in albino CF-1 mouse assessed as motor impairment at 300 mg/kg, ip after 0.5 hrs by rotarod test", "type": "toxicity, organism-based", "design": "dose 300 mg/kg, route intraperitoneal", "details": "in vivo", "method_in_brief": "(§2)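 Minimal motor impairment in male CF-1 mice by rotorod after i.p. dosing; toxic if animal falls off rotating rod 3 times within 1 min. Screen doses 30, 100, 300 mg/kg; quantitative TD50 (95% confidence interval) determined at time of peak effect.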"}, "Mus musculus [7]": {"test_system": "Mus musculus", "assay": "Neurotoxicity in albino CF-1 mouse assessed as motor impairment at 300 mg/kg, ip after 4 hrs by rotarod test", "type": "toxicity, organism-based", "design": "dose 300 mg/kg, route intraperitoneal", "details": "in vivo", "method_in_brief": "as §2"}, "Rattus norvegicus [8]": {"test_system": "Rattus norvegicus", "assay": "Toxicity in Sprague-Dawley rat assessed as change in body weight at 600 mg/kg, ip measured after 24 hrs of clonus of one of the fore limbs seizure stage in protected rat", "type": "organism-based", "design": "dose 600 mg/kg, route intraperitoneal", "details": "in vivo", "method_in_brief": "(§3)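 Male Sprague Dawley rats (150–180 g) dosed i.p. then challenged with pilocarpine; body weight change measured 24 h after first Stage III seizure, split by protected and non-protected rats, given ± S.E.M.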"}, "Rattus norvegicus [9]": {"test_system": "Rattus norvegicus", "assay": "Toxicity in Sprague-Dawley rat assessed as change in body weight at 600 mg/kg, ip measured after 24 hrs of clonus of one of the fore limbs seizure stage in non-protected rat", "type": "organism-based", "design": "dose 600 mg/kg, route intraperitoneal", "details": "in vivo", "method_in_brief": "as §3"}, "[10]": {"assay": "Octanol-phosphate buffer partition coefficient, log P of the compound at 5 mg, after 24 hrs by UV spectroscopic analysis", "type": "physicochemical", "method_in_brief": "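5 mg compound added to 10 mL octanol plus 10 mL phosphate buffer in stoppered tube, mechanically shaken 24 h at room temperature, then left in separating funnel 6 h to equilibrate.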"}, "Rattus norvegicus [11]": {"test_system": "Rattus norvegicus", "assay": "Acute toxicity in Sprague-Dawley rat assessed as motor impairment at 300 mg/kg, ip after 0.25 hrs", "type": "organism-based", "design": "dose 300 mg/kg, route intraperitoneal", "details": "in vivo", "method_in_brief": "as §1"}, "Rattus norvegicus [12]": {"test_system": "Rattus norvegicus", "assay": "Acute toxicity in Sprague-Dawley rat assessed as motor impairment at 300 mg/kg, ip after 0.5 hrs", "type": "organism-based", "design": "dose 300 mg/kg, route intraperitoneal", "details": "in vivo", "method_in_brief": "as §1"}, "Rattus norvegicus [13]": {"test_system": "Rattus norvegicus", "assay": "Acute toxicity in Sprague-Dawley rat assessed as motor impairment at 300 mg/kg, ip after 1 hr", "type": "organism-based", "design": "dose 300 mg/kg, route intraperitoneal", "details": "in vivo", "method_in_brief": "as §1"}, "Rattus norvegicus [14]": {"test_system": "Rattus norvegicus", "assay": "Acute toxicity in Sprague-Dawley rat assessed as motor impairment at 300 mg/kg, ip after 2 hrs", "type": "organism-based", "design": "dose 300 mg/kg, route intraperitoneal", "details": "in vivo", "method_in_brief": "as §1"}, "Rattus norvegicus [15]": {"test_system": "Rattus norvegicus", "assay": "Acute toxicity in Sprague-Dawley rat assessed as motor impairment at 300 mg/kg, ip after 4 hrs", "type": "organism-based", "design": "dose 300 mg/kg, route intraperitoneal", "details": "in vivo", "method_in_brief": "as §1"}, "Rattus norvegicus [16]": {"test_system": "Rattus norvegicus", "assay": "Acute toxicity in Sprague-Dawley rat assessed as motor impairment at 600 mg/kg, ip after 0.25 hrs", "type": "organism-based", "design": "dose 600 mg/kg, route intraperitoneal", "details": "in vivo", "method_in_brief": "as §1"}, "Rattus norvegicus [17]": {"test_system": "Rattus norvegicus", "assay": "Acute toxicity in Sprague-Dawley rat assessed as motor impairment at 600 mg/kg, ip after 0.5 hrs", "type": "organism-based", "design": "dose 600 mg/kg, route intraperitoneal", "details": "in vivo", "method_in_brief": "as §1"}, "Rattus norvegicus [18]": {"test_system": "Rattus norvegicus", "assay": "Acute toxicity in Sprague-Dawley rat assessed as motor impairment at 600 mg/kg, ip after 1 hr", "type": "organism-based", "design": "dose 600 mg/kg, route intraperitoneal", "details": "in vivo", "method_in_brief": "as §1"}, "Rattus norvegicus [19]": {"test_system": "Rattus norvegicus", "assay": "Acute toxicity in Sprague-Dawley rat assessed as motor impairment at 600 mg/kg, ip after 2 hrs", "type": "organism-based", "design": "dose 600 mg/kg, route intraperitoneal", "details": "in vivo", "method_in_brief": "as §1"}, "Rattus norvegicus [20]": {"test_system": "Rattus norvegicus", "assay": "Acute toxicity in Sprague-Dawley rat assessed as motor impairment at 600 mg/kg, ip after 4 hrs", "type": "organism-based", "design": "dose 600 mg/kg, route intraperitoneal", "details": "in vivo", "method_in_brief": "as §1"}, "Mus musculus [21]": {"test_system": "Mus musculus", "assay": "Anticonvulsant activity in ip dosed albino CF-1 mouse assessed as dose required to protect against maximal electroshock-induced seizures after 0.5 hrs", "type": "functional", "method_in_brief": "(§4)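 Male CF-1 mice (18–25 g), i.p. in 0.5% methyl cellulose at 30, 100 and 300 mg/kg; MES: 60 Hz, 50 mA, 0.2 s through tetracaine-primed corneal electrodes; protection = abolished hind limb tonic extension. Value given as minimum dose active in half or more of mice.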"}, "Mus musculus [22]": {"test_system": "Mus musculus", "assay": "Anticonvulsant activity in ip dosed albino CF-1 mouse assessed as dose required to protect against maximal electroshock-induced seizures after 2 hrs", "type": "functional", "method_in_brief": "as §4"}, "Mus musculus [23]": {"test_system": "Mus musculus", "assay": "Anticonvulsant activity in ip dosed albino CF-1 mouse assessed as dose required to protect against maximal electroshock-induced seizures after 4 hrs", "type": "functional", "method_in_brief": "as §4"}, "Mus musculus [24]": {"test_system": "Mus musculus", "assay": "Anticonvulsant activity in albino CF-1 mouse assessed as protection against subcutaneous metrazol-induced seizures at 300 mg/kg, ip after 0.5 hrs", "type": "functional, organism-based", "design": "dose 300 mg/kg", "method_in_brief": "(§5)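 Male CF-1 mice, i.p. at 30, 100, 300 mg/kg in 0.5% methyl cellulose; metrazol dose convulsing 97% of animals injected s.c. in midline neck fold, mice isolated and watched 30 min; protected if no 3–5 s clonic spasm episode of limbs, jaws or vibrissae.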"}, "Mus musculus [25]": {"test_system": "Mus musculus", "assay": "Anticonvulsant activity in albino CF-1 mouse assessed as protection against subcutaneous metrazol-induced seizures at 300 mg/kg, ip after 4 hrs", "type": "functional, organism-based", "design": "dose 300 mg/kg", "method_in_brief": "as §5"}, "Mus musculus [26]": {"test_system": "Mus musculus", "assay": "Neurotoxicity in ip dosed albino CF-1 mouse assessed as dose required to cause motor impairment after 0.5 hrs by rotarod test", "type": "toxicity, organism-based", "details": "in vivo", "method_in_brief": "as §2"}, "Mus musculus [27]": {"test_system": "Mus musculus", "assay": "Neurotoxicity in ip dosed albino CF-1 mouse assessed as dose required to cause motor impairment after 4 hrs by rotarod test", "type": "toxicity, organism-based", "details": "in vivo", "method_in_brief": "as §2"}}, "note": "Active and inactive are the calls of the source. The rule behind the calls is not given here."}
{"molecule": "O=C1Nc2ccccc2/C1=N/NC(=O)c1ccncc1", "values": [{"measurement": "Activity", "setting": "Rattus norvegicus [1]", "value": "Non-toxic"}, {"measurement": "Activity", "setting": "Rattus norvegicus [2]", "value": "Non-toxic"}, {"measurement": "Activity", "setting": "Rattus norvegicus [3]", "value": "Non-toxic"}, {"measurement": "Activity", "setting": "Rattus norvegicus [4]", "value": "Non-toxic"}, {"measurement": "Activity", "setting": "Rattus norvegicus [5]", "value": "Non-toxic"}, {"measurement": "Activity", "setting": "Mus musculus [6]", "value": "Non-toxic"}, {"measurement": "Activity", "setting": "Mus musculus [7]", "value": "Non-toxic"}, {"measurement": "Activity", "setting": "Rattus norvegicus [8]", "value": "Non-toxic"}, {"measurement": "Activity", "setting": "Rattus norvegicus [9]", "value": 20, "unit": "g"}, {"measurement": "logP at 24 h", "setting": "[10]", "value": 1.12}, {"measurement": "Activity", "setting": "Rattus norvegicus [11]", "value": "Non-toxic"}, {"measurement": "Activity", "setting": "Rattus norvegicus [12]", "value": "Non-toxic"}, {"measurement": "Activity", "setting": "Rattus norvegicus [13]", "value": "Non-toxic"}, {"measurement": "Activity", "setting": "Rattus norvegicus [14]", "value": "Non-toxic"}, {"measurement": "Activity", "setting": "Rattus norvegicus [15]", "value": "Non-toxic"}, {"measurement": "Activity", "setting": "Rattus norvegicus [16]", "value": "Non-toxic"}, {"measurement": "Activity", "setting": "Rattus norvegicus [17]", "value": "Non-toxic"}, {"measurement": "Activity", "setting": "Rattus norvegicus [18]", "value": "Non-toxic"}, {"measurement": "Activity", "setting": "Rattus norvegicus [19]", "value": "Non-toxic"}, {"measurement": "Activity", "setting": "Rattus norvegicus [20]", "value": "Non-toxic"}]}
{"molecule": "O=C1NC(=O)C(c2ccccc2)(c2ccccc2)N1", "note": "[PHENYTOIN]", "values": [{"measurement": "Activity", "setting": "Mus musculus [21]", "value": 30, "unit": "mg/kg"}, {"measurement": "Activity", "setting": "Mus musculus [22]", "value": 30, "unit": "mg/kg"}, {"measurement": "Activity", "setting": "Mus musculus [23]", "value": 30, "unit": "mg/kg"}, {"measurement": "Activity", "setting": "Mus musculus [24]", "value": "inactive"}, {"measurement": "Activity", "setting": "Mus musculus [25]", "value": "inactive"}, {"measurement": "Activity", "setting": "Mus musculus [26]", "value": 100, "unit": "mg/kg"}, {"measurement": "Activity", "setting": "Mus musculus [27]", "value": 100, "unit": "mg/kg"}]}
